# Compounds with a hit are over-represented: about 2.2% of the library has one in this group of screens.
# FGF22 binding – binders of recombinant human FGF22 by thermal shift; SYPRO orange fluorescence; percent of sucrose octasulfate shift, DMSO zero; actives 1.5% (n = 340,000); Q9HCT0; activity (Tm shift, normalised), % at 9.99 µM;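 active = mean Tm shift, scaled 0 neutral to 100 positive control, at about 1.3% or above, every replicate too, limit read from the data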
# Target sequence (Q9HCT0 whole entry, looked up): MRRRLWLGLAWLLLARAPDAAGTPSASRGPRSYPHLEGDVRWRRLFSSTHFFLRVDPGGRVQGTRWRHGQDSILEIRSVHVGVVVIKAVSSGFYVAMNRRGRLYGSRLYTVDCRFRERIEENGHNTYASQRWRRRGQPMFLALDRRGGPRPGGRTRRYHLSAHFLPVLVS
# NR2E3 ag-1 – NR2E3 (human) agonism; actives 0.12% (n = 320,000); AID 2300; inhibition of corepressor binding, % at 4.78 µM; GST-NR2E3/biotin-RetCOR TR-FRET, 1536-well; Q9Y5X4;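 active = percent inhibition above the cutoff of mean plus 3 SD of all tested compounds, set per screening campaign, cut at about 20% in these data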;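 also: 0% = DMSO wells and 100% = biotin wells as full block of FRET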
# Target sequence (Q9Y5X4 whole entry, looked up): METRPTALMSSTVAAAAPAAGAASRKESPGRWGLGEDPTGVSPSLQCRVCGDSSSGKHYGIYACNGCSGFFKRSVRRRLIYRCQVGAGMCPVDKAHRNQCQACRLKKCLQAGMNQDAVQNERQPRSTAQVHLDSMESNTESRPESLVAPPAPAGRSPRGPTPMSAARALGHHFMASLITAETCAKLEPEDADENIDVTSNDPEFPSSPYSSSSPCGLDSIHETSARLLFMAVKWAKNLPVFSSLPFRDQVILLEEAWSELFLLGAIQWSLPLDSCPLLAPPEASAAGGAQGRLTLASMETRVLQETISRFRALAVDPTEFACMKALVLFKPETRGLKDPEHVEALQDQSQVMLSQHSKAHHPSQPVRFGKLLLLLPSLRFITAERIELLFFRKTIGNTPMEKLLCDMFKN
#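 System: GST-NR2E3 and biotin-RetCOR proteins; probe or stimulus: 7 nM biotin-RetCOR; doses: compound at 4.8 µM, single dose; schedule: Compound–protein incubation for 5 h at 4 °C; detection: time-resolved FRET; read-out: percent inhibition; controls: biotin wells as high control, 0.6% DMSO wells as low control; format: 1536-well plates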
# miR-122 sensor – miR-122 inhibition in Huh7 cells. activation (reporter increase), % at 12.5 µM. actives 0.3% (n = 340,000). AID 602342. Huh7 miR-122 Renilla luciferase sensor, 48 h; neutral wells = 0, positive control = 100;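 active = mean replicate activation score at least 90 and every replicate individually at or above 90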;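 also: higher luciferase means less miR-122 activity so hits act as miR-122 inhibitors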
# Jurkat NFkB inh – lowers PMA/ionomycin-induced NF-kB signal in Jurkat cells | actives 0.53% (n = 330,000) | inhibition, % at 4 µM | PMA/ionomycin-induced NF-kB luciferase reporter, luminescence; in the data active = inhibition above about 50%
# 697 NFkB inh – lowers PMA/ionomycin-induced NF-kB signal in 697 B cells; actives 0.33% (n = 330,000); 697 B-cell NF-kB luciferase reporter, 16 h; inhibition, % at 4 µM; in the data active = inhibition above about 35%
# NR2E3 ag-2 – agonists of human NR2E3 nuclear receptor; inhibition of corepressor binding, % at 3.98 µM; AID 602229; actives 0.35% (n = 360,000); CHO-S Gal4-NCOR/VP16-NR2E3 two-hybrid, luciferase; Q9Y5X4;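 active = inhibition above the mean of all tested compounds plus 3 SD, cut at about 70% in these data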;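 also: 0% = DMSO with NR2E3 transfected cells and 100% = cells lacking NR2E3 construct; higher means lower luciferase signal from less NR2E3 corepressor binding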
# Jurkat NFkB conf – lowers PMA/ionomycin-induced NF-kB signal in Jurkat cells; shares compounds with Jurkat NFkB inh; Jurkat NF-kB luciferase, 16 h; inhibition, % at 4 µM; actives 27% (n = 2,700); AID 435020;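 active = inhibition reaching about 45% at 4 µM in either replicate, limit read from the data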;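 also: plate controls were PMA/ionomycin stimulated DMSO wells for no effect and unstimulated DMSO wells for full effect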
# 697 NFkB conf – lowers PMA/ionomycin-induced NF-kB signal in 697 B cells. shares compounds with 697 NFkB inh. 697 B-cell NF-kB luciferase, 16 h. inhibition, % at 4 µM. actives 35% (n = 2,000). AID 449746; in the data active = inhibition mostly above about 28%, no sharp cut-off; inactive = mostly below about 22%
# NR2E3 ag confirm – NR2E3 agonism confirmed in two-hybrid assay; shares compounds with NR2E3 ag-2; CHO-S mammalian two-hybrid NR2E3-NCOR, luciferase luminescence; inhibition, % at 3.98 µM; actives 51% (n = 2,300); AID 624378;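 active = average inhibition above a cutoff equal to the mean inhibition of all tested compounds plus one SD, cut at about 70% in these data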;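 also: 0% = DMSO in NR2E3 cells and 100% = DMSO in cells lacking NR2E3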
# VP16 counter – reduces GAL4-VP16 reporter signal in NR2E3 counterscreen; shares compounds with NR2E3 ag-2; CHO-S GAL4-VP16 luciferase reporter, luminescence; inhibition, % at 3.98 µM; actives 29% (n = 2,300);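 active = mean inhibition above a cutoff equal to the average over all tested compounds plus one standard deviation, cut at about 70% in these data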;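 also: luciferase from a UAS reporter driven by GAL4-VP16 transactivation; 0% = DMSO with VP16-transfected cells and 100% = DMSO with cells lacking VP16; higher means less reporter light so more repression of VP16 activity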
# * marks the source's active call; other numbers are inactive results; i = inactive; . = not tested or not shown; [ ] = dose if it differs, or a comment.
SMILES,FGF22 binding,NR2E3 ag-1,miR-122 sensor,Jurkat NFkB inh,697 NFkB inh,NR2E3 ag-2,Jurkat NFkB conf,NR2E3 ag confirm,VP16 counter,others
COc1cccc2c1C(=O)c1c(O)c3c(c(O)c1C2=O)C[C@@](O)(C(=O)CO)C[C@@H]3O[C@H]1C[C@H](N)[C@@H](O)[C@H](C)O1,.,-1.9,-26.0,94.0*,86.5*,-28.1,89.9*,.,.,697 NFkB conf=92.2*
O=C(Nc1ccc2c(c1)CCC2)c1ccccc1,-0.3,7.2,5.1,-158.7,-242.3,-133.6,-154.4,.,.,
COc1cccc(OCc2ccc(Cl)cc2)c1C#N,-0.3,3.7,.,-213.8,-488.5,-218.2,-212.6,.,.,697 NFkB conf=-478.6
O=C(CCSc1ccc(Cl)cc1)NCc1ccncc1,0.1,0.4,.,2.5,3.8,-17.7,.,.,.,
O=C(NC(Nc1nc2ccc([N+](=O)[O-])cc2s1)(C(F)(F)F)C(F)(F)F)c1ccccc1Cl,-0.2,5.8,.,77.9*,-36.9,98.0*,69.5*,97.3*,90.4*,
Cc1ccc(NC(=O)COc2ccc(N(C)C(=O)C(C)(C)C)cc2)cc1S(=O)(=O)N1CCCCC1,-0.2,.,-5.5,53.8*,51.0*,63.0,78.0*,0.2,44.0,697 NFkB conf=76.6*
COc1ccccc1N(Cc1ccccc1)S(=O)(=O)c1cccc(C(=O)Nc2ccc(C)cn2)c1,0.1,-1.4,-3.3,-9.6,-28.7,56.6,.,-0.4,3.7,
CCCNC(=O)Nc1ccc2c(c1)C(=O)N(C)C[C@@H](OC)[C@H](C)CN(C(=O)C1CCCC1)[C@H](C)CO2,0.0,.,-2.2[16.7 µM],.,.,.,.,.,.,
Cc1cc(C)c(CN2CCN(C(=O)Cn3cnc4c(OCc5ccccc5)ncnc43)CC2)c(C)c1,39.9,.,-4.4,59.0*,33.2,71.4*,59.4*,66.9,56.5,
Cc1ccc(Nc2nc(N/N=C/c3c[nH]c4ccccc34)nc(N3CCOCC3)n2)cc1,0.4,-0.4,.,89.3*,26.8,52.4,-36.7,51.3,19.8,
COC(=O)[C@@H]1Cc2c([nH]c3ccccc23)C(C)(C)N1C(=O)CCl,-0.2,.,-32.2,55.1*,88.5*,-11.0,15.7,.,.,697 NFkB conf=69.0*
CCN(CC)c1ccc(N=Nc2nn(C)c(C)c2[N+](=O)[O-])cc1,0.8,-10.3,-10.3,-178.1,-189.1,-80.5,-106.2,.,.,
Cc1ccc2nc(-c3ccc(NC(=O)CCN4C(=O)c5ccccc5C4=O)cc3)sc2c1,0.1,0.1,-3.3,-187.4,-260.0,-100.7,-171.1,.,.,697 NFkB conf=-191.5
CNc1nc(-c2ccc(S(=O)(=O)N3CCCCC3)cc2)cs1,-0.1,7.1,-2.9,-12.3,-21.2,53.8,.,-27.3,-6.6,
CCOC(=O)CSc1nc2cc3c(cc2cc1C#N)OCCO3,0.3,3.6,-1.0,-173.5,-355.5,-89.6,-101.0,.,.,697 NFkB conf=-208.2
Oc1cccc(/C=N/Nc2cc(N3CCOCC3)nc(N3CCOCC3)n2)c1,.,0.1,0.1,-31.6,17.6,21.3,.,.,.,
C[C@@H]1CN([C@@H](C)CO)C(=O)c2cccc(NS(=O)(=O)c3ccccc3)c2O[C@H]1CN(C)S(=O)(=O)c1ccc(F)cc1,0.1,.,-3.8[16.7 µM],.,.,.,.,.,.,
COc1ccc2c(c1)[nH]c1c(N3CCN(Cc4ccc5c(c4)OCO5)CC3)ncnc12,.,1.9,-21.8,52.5*,-5.1,92.3*,58.0*,96.8*,85.7*,
CN1c2ccccc2C(C)(C)C12CC(c1cccc(S(=O)(=O)N3CCCC3)c1)=NO2 (centres undefined),.,-2.5,-3.4,-66.0,i,-8.3,.,.,.,697 NFkB conf=i
Cn1nnnc1Sc1ncnc2scc(-c3ccccc3Cl)c12,-0.1,1.1,0.8,-13.7,-1.5,66.4,.,34.2,52.0,
CC(C)NC(=O)N1C[C@H]2[C@@H](c3ccccc31)[C@H](CO)N2Cc1ccccn1,0.2,.,-28.6[16.7 µM],.,.,.,.,.,.,
O=C(OCCc1ccccc1)c1cc(O)c(O)c(O)c1,.,-1.6,-5.7,-48.5,i,-156.7,.,.,.,697 NFkB conf=-233.2
CCN(CC)S(=O)(=O)c1cc(NC(=O)CNc2cccc(S(=O)(=O)N3CCCC3)c2)ccc1C,.,1.8,.,57.2*,28.1,69.8,60.2*,61.1,52.6,
COc1ccc(NC(=O)CSCC(=O)NCc2ccco2)cc1,-0.4,-4.3,2.0,9.3,14.4,-25.3,.,.,.,
CCS(=O)(=O)Nc1ccc2c(c1)C(=O)N(C)C[C@@H](OC)[C@H](C)CN(CC1CCCC1)[C@@H](C)CO2,.,.,-11.7[16.7 µM],.,.,.,.,.,.,
SMILES,FGF22 binding,NR2E3 ag-1,miR-122 sensor,Jurkat NFkB inh,697 NFkB inh,NR2E3 ag-2,Jurkat NFkB conf,NR2E3 ag confirm,VP16 counter,others
CCOc1ccc(S(=O)(=O)NCc2ccncc2)cc1,.,1.8,27.2,71.7*,99.7*,92.0*,69.8*,95.4*,90.0*,697 NFkB conf=93.3*
O=C(Oc1ccc2ccccc2c1Cl)N1CCCC1,.,-1.8,6.6,-153.6,-386.0,-121.8,-100.7,.,.,697 NFkB conf=-336.6
COc1ccc(S(=O)(=O)N/N=C\c2ccc3c(c2)OCO3)c(OC)c1,-0.2,.,37.0,16.0,-19.3,55.4,.,14.7,52.2,
CCc1cc(C(=O)NC2CCCN(Cc3ccccc3F)C2)n(C)n1 (centres undefined),-0.2,-1.0,-6.9,30.4,-31.6,69.1,.,37.5,44.3,
CCOc1cc(S(=O)(=O)NCc2ccncc2)ccc1Cl,0.0,4.3,15.1,64.9*,58.5*,88.1*,68.5*,97.3*,87.4*,697 NFkB conf=98.5*
COc1ccc(OC)c(CCNC(=O)Cn2nc(C)c3c(C)n(-c4ccc(C)cc4)nc3c2=O)c1,0.0,1.2,-12.1,55.7*,14.4,73.9*,66.5*,43.2,52.0,
CCN(CC)C(=O)N1c2ccccc2C=Cc2ccccc21,.,-0.6,-1.8,-72.3,i,-6.3,.,.,.,697 NFkB conf=i
Fc1ccc(NC(=S)N2CCCN(c3ccc(C(F)(F)F)cn3)CC2)c(F)c1,.,2.7,-26.1,65.8*,54.2*,69.4,19.1,91.0*,76.9*,697 NFkB conf=8.2
Nc1c(C(=O)CSc2nc3ccccc3o2)c(=O)[nH]c(=O)n1C1CC1,0.1,4.4,-0.8,-39.6,-323.4,-24.2,.,.,.,697 NFkB conf=-334.0
